CAL PDZ FP-1 – blocks peptide binding to human CAL PDZ domain | Q9HD26 | purified CAL PDZ, TMR-peptide fluorescence polarization, 1 h | inhibition, % at 20 µM | 330,000 compounds, 0.02% hits;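 active = highest replicate inhibition of at least 40%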;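 also: plate controls were DMSO neutral control wells for no effect and unlabeled competitor peptide control wells for full effect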
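Control set: unlabelled peptide and DMSO controls / Material: purified CerCALP PDZ construct / Timing: 1 h incubation at room temperature before polarization reading / Doses: 20 µM, one dose / Detection: fluorescence polarization (mP)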
ARNT TACC3 PPI – disruptors of human ARNT/TACC3 interaction; Q9Y6A5; AlphaScreen His-ARNT PAS-B/GST-TACC3 binding, luminescence; TACC3 fragment carries E629A point mutation; inhibition, % at 9.99 µM; 390,000 compounds, 0.66% hits; AID 623870;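 active = mean inhibition of replicates at least 50% and at least half of replicates each reaching 50%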;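 also: 0% = complete ARNT plus TACC3 wells and 100% = ARNT alone without TACC3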
DYRK1A inh – Dyrk1A (rat) kinase inhibition; AID 504441; 310,000 compounds, 0.43% hits; ADP-Glo luminescence, NFATc1 peptide; Q63470; inhibition, % at 12.5 µM; in the data active = inhibition above about 50%;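 also: plate controls were vehicle with enzyme for no effect and no enzyme for full effect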
CAL PDZ FP-2 – CAL PDZ (human) peptide binding inhibition | Q9HD26 | purified CAL PDZ, TMR-peptide fluorescence polarization, 1 h | inhibition, % at 24.9 µM | 300,000 compounds, 0.92% hits | AID 602252;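 active = mean inhibition of at least 30% with at least half of replicates also reaching 30%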;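 also: 0% = DMSO neutral control and 100% = excess unlabeled competitor peptide PRC23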
Numbers without * were called inactive; · = no result given; + = active, no number. A selection: hits, their analogues and other compounds. The true share with any hit is near 1.4%.

SMILES	CAL PDZ FP-1	ARNT TACC3 PPI	DYRK1A inh	CAL PDZ FP-2
COC(=O)N(C)C[C@H]1OCc2ccccc2-c2ccccc2C(=O)N([C@@H](C)CO)C[C@@H]1C	·	3	·	·
COc1ccc(NCCC(O)c2ccc(Cl)cc2)cc1 (configuration not stated)	·	16	5	35*
Cn1ncc(=S)[nH]c1=S	0	-3	·	85*
CC(C)OC(=O)N(C)C[C@H]1OCc2cn(nn2)CCCC(=O)N([C@H](C)CO)C[C@H]1C	·	-5	·	·
COc1ccccc1NC(=O)/C(=C\c1cccnc1)NC(=O)c1ccc(C)cc1	-1	·	6	42*
O=C(NCc1ccccc1Cl)C1CCC(=O)N(CCCN2CCCC2=O)C1 (configuration not stated)	0	-7	-1	0
COCC(=O)Nc1ccc2c(c1)C(=O)N(C)C[C@H](OC)[C@H](C)CN(C(=O)c1ccccc1)[C@@H](C)CO2	·	-2	·	·
c1ccc(-c2ccccn2)nc1	0	-3	4	-2
COc1ccccc1/C=C/C=N/n1c(-c2cc(C)[nH]n2)n[nH]c1=S	0	-1	-3	-5
Cc1cc(C)cc(-n2ncc3c2CCCC3NC(=O)C2CCC2)c1 (configuration not stated)	-1	-2	-3	53*
O=C(C[C@H]1C[C@H]2c3cc(NC(=O)Nc4ccccc4F)ccc3O[C@H]2[C@@H](CO)O1)NCC1CC1	·	11	·	·
O=C(CCN1C(=O)/C(=C\c2ccccc2)SC1=S)N1CCCCC1	-1	-1	-2	·
COc1cc(-c2nnc(NC(=O)CS(=O)(=O)c3ccc(C)cc3)o2)cc(OC)c1OC	-3	45*	3	-1
Oc1c(CN2CCOCC2)cc(CN2CCOCC2)c(O)c1O	0	13*	6	0
Cc1onc(-c2c(F)cccc2Cl)c1C(=O)NCc1ccccn1	-1	5	3	88*
O=C(c1ccccn1)N1CC[C@@H]2[C@@H](CO)Nc3ccc(-c4ccc(F)cc4)cc3[C@@H]21	·	9	·	·
CC(C)CCNC(=O)NC(=O)COC(=O)/C=C/c1cccc([N+](=O)[O-])c1	6	3	·	37*
COCC(C)n1c(C)cc(C(=O)Cn2nc(C(=O)O)c3ccccc3c2=O)c1C (configuration not stated)	-1	0	·	37*
CC1(C)Cc2ccccc2C(NNC(=O)c2ccccn2)=N1	0	66*	-1	-4
COc1cccc(/C=N/NC(=O)C(C)n2nc(C)c([N+](=O)[O-])c2C)c1O (configuration not stated)	-1	88*	-3	-2
CCc1cccc(NC(=O)CCNS(=O)(=O)c2ccc3[nH]c(=O)oc3c2)c1	-1	1	7	40*
C[C@@H]1CN([C@@H](C)CO)C(=O)Cc2cc(NC(=O)Nc3ccc(C(F)(F)F)cc3)ccc2O[C@@H]1CN(C)S(=O)(=O)c1cccs1	·	4	·	·
CNC(=O)C[C@@H]1CC[C@@H]2[C@H](COc3ccc(NS(=O)(=O)c4cccc(F)c4)cc3C(=O)N2C)O1	·	-4	·	·
COc1ccc(Cl)cc1NCCC(O)c1ccc(F)cc1 (configuration not stated)	0	16	6	-5
CCCCCC(=O)Nc1ccc(Cl)cn1	0	10	-9	-6
SMILES	CAL PDZ FP-1	ARNT TACC3 PPI	DYRK1A inh	CAL PDZ FP-2
COc1ccc(CC(=O)Nc2ncc([N+](=O)[O-])s2)cc1OC	0	18*	44	0
C[C@@H]1CN([C@@H](C)CO)C(=O)c2cc(-c3cccc(C(=O)N(C)C)c3)cnc2O[C@@H]1CN(C)S(=O)(=O)c1ccccc1	·	0	·	·
COCC(=O)Nc1ccc2c(c1)C(=O)N(C)[C@H]1CC[C@H](CC(=O)NCC(F)(F)F)O[C@@H]1CO2	·	-3	·	·
C=CCSc1ncnc2c1oc1nc3c(cc12)COC(C)(C)C3	-1	-5	0	84*
COc1cc(S(=O)(=O)Nc2ccc(C(=O)NCC(=O)O)cc2)ccc1NC(C)=O	12	-1	-8	68*
CCCC(=O)Nc1ccc2c(c1)OC[C@@H](C)N(Cc1ccccc1)C[C@H](C)[C@H](OC)CN(C)C2=O	·	-8	·	·
C[C@@H]1CCCCO[C@@H](CN(C)Cc2ccc(C(F)(F)F)cc2)[C@H](C)CN([C@H](C)CO)C(=O)c2cc(NS(=O)(=O)c3cn(C)cn3)ccc2O1	·	2	·	·
C[C@@H]1CN([C@@H](C)CO)C(=O)c2cccc(NC(=O)c3cnccn3)c2O[C@@H]1CN(C)C(=O)Nc1ccc(C(F)(F)F)cc1	·	5	·	·
Oc1ccc(Br)cc1CNc1cccc2cccnc12	0	49*	-1	-5
COc1cc2nc(=S)n(CCCN3CCOCC3)c(N)c2cc1OC	-2	56*	1	5
CCCNC(=O)C[C@@H]1CC[C@@H]2[C@H](COc3ccc(NC(=O)NCC)cc3C(=O)N2C)O1	·	9	·	·
O=c1cc(CN2CCN(Cc3ccccc3)CC2)c2ccc(O)cc2o1	-1	-1	4	-3
N[C@@H]1CC[C@@H](CCn2cc(-c3cccc(F)c3)nn2)O[C@H]1CO	·	5	·	·
Cc1ccc(NC(=O)C(SCC(=O)O)c2ccccc2)cc1C (configuration not stated)	0	0	6	69*
CCCNC(=O)c1cc(-c2ccc(Br)cc2)on1	-2	1	-6	33*
c1ccc2c(c1)ccc1ncccc12	-1	27	1	-8
COC(=O)C1CCN(C(=O)C2CCC(=O)N(CCCc3ccccc3)C2)CC1 (configuration not stated)	-1	0	0	69*
CC(=O)N(C)C[C@H]1Oc2ncc(-c3ccccc3C)cc2C(=O)N([C@@H](C)CO)C[C@@H]1C	·	-6	·	·
CNC(=O)COC(=O)c1cc(-c2ccco2)nc2ccccc12	-1	2	39	47*
COc1ccc(S(=O)(=O)N(C(C)=O)c2ccc3oc(=O)sc3c2)cc1	0	-12	·	89*
CNC(=O)C[C@@H]1CC[C@H]2[C@H](COc3ccc(NC(=O)c4ccc(F)cc4)cc3C(=O)N2C)O1	·	-4	·	·
O=C(NCCc1ccccc1C(F)(F)F)C1CCC(=O)N(CCCN2CCCC2=O)C1 (configuration not stated)	0	-2	-3	52*
O=C(NCc1ccccc1)c1nc(S(=O)(=O)Cc2ccccc2)ncc1Cl	0	5	0	+
CC(=O)NC(Cc1cccc(C)c1)C(=O)NC1CCN(S(=O)(=O)c2ccccc2)CC1 (configuration not stated)	-1	0	-1	49*
COc1ccc(NC(=O)CSc2nc3sc(C)cc3c(=O)n2C)cc1	-2	5	-6	13
SMILES	CAL PDZ FP-1	ARNT TACC3 PPI	DYRK1A inh	CAL PDZ FP-2
S=c1[nH]nc(-c2ccccn2)n1/N=C/c1cccc2ccccc12	-2	56*	5	-4
CNc1nc(Nc2ccccc2)nc(OCC(F)(F)F)n1	-1	1	1	0
COc1ccc(OC)c(NC(=O)CN2C(=O)NC3(CCOc4ccccc43)C2=O)c1 (configuration not stated)	·	4	·	38*
CC(=O)Oc1cc(O)c2c(=O)c(OC(C)=O)c(-c3ccc(OC(C)=O)c(OC(C)=O)c3)oc2c1	0	25	86*	2
c1ccc(-c2ccccc2OCCOCCN2CCc3ccccc3C2)cc1	0	2	3	75*
CNC[C@H]1Oc2ncc(C#Cc3cccc(OC)c3)cc2C(=O)N([C@H](C)CO)C[C@H]1C	·	10	·	·
CCC(C(=O)OCn1nnc2ccccc2c1=O)c1ccccc1 (configuration not stated)	-1	-1	0	54*
CCc1ccc(C(=O)NNC(=O)c2c(CC)noc2C)cc1	0	-14	-3	60*
Cc1ccc(SCC(=O)Nc2nnc(-c3ccco3)o2)cc1	0	48*	1	-4
C[C@H]1CN([C@@H](C)CO)C(=O)CCCn2nncc2CO[C@H]1CN(C)C(=O)Nc1cccc(F)c1	·	1	·	·

Bioassay records deposited in PubChem BioAssay by Broad Institute.
